# Assay outcomes from PubChem BioAssay.
# DNMT1 inh: human DNMT1 methyltransferase inhibitors, primary screen, biochemical, molecular beacon, fluorescence, HinP1I cleavage, uHTS; DNA (cytosine-5)-methyltransferase 1 (Homo sapiens), P26358; inhibition (reported as % activation of signal), % at 10 µM; actives 0.83% (n = 360,000); AID 588458, 2011; in the data active = inhibition above about 50%
# Scp1 inh: Scp-1 phosphatase inhibitors, primary screen, biochemical, colorimetric, uHTS | Carboxy-terminal domain RNA polymerase II polypeptide A small phosphatase 1 (Homo … | Recombinant Scp1, phosphopeptide, malachite green phosphate absorbance | inhibition, % at 20 µM | actives 0.88% (n = 340,000) | AID 493091, 2011;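 active = inhibition above about 50% at 20 µM, limit read from the data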;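 also: plate controls were DMSO wells with enzyme for no effect and wells lacking enzyme for full effect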
# Target sequence (Q9GZU7 76-261 limits assumed): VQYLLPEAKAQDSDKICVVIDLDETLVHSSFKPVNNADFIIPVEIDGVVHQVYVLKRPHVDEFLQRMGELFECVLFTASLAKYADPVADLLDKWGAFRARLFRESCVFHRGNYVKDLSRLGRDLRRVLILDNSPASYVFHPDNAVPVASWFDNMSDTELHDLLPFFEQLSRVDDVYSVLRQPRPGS
#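 Test system: SCP-1 phosphatase catalytic domain, residues 76-261 | Compound dosing: One concentration, 20 µM, with 1.0% DMSO | Schedule: 45 min room-temperature reaction, 5 min colour, 30 min stabiliser | Detection: Absorbance at 630 nm | Read-out basis: % inhibition of SCP-1 phosphate liberation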
# LMPTP block: LMPTP phosphatase inhibitors, primary screen, biochemical, fluorescence intensity, uHTS. Low molecular weight phosphotyrosine protein phosphatase (Homo sapiens), P24666. recombinant LMPTP-A, OMFP fluorogenic substrate. inhibition, % at 20 µM. actives 0.22% (n = 360,000). AID 651560, 2012;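 active = compounds that cut the enzyme signal by at least half of the control window in the single-dose screen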;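 also: plate controls were DMSO wells with enzyme plus substrate for no effect and substrate without enzyme for full effect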
#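 Test system: LMPTP-A, protein tyrosine phosphatase of low molecular weight; Input: 0.625 nM enzyme; Incubation: 50 min dark incubation at room temperature; Signal: endpoint fluorescence intensity from OMFP dephosphorylation; Read-out basis: % inhibition versus control wells.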
# SUMO1 PPI mod: modulators of SUMO1 protein-protein interactions, primary screen, biochemical, uHTS. Small ubiquitin-related modifier 1 (Homo sapiens), P63165. SUMO1 binding to a labelled peptide, TR-FRET, 1 h. inhibition, % at 20 µM. actives 0.33% (n = 360,000). AID 602429, 2012; in the data active = inhibition above about 37%
# STEP block: STEP phosphatase inhibitors, primary screen, biochemical, fluorescence intensity, uHTS. Tyrosine-protein phosphatase non-receptor type 5 (Homo sapiens), P54829. recombinant STEP, OMFP fluorogenic substrate. inhibition, % at 20 µM. actives 0.25% (n = 360,000). AID 588621, 2011;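 active = inhibition at 20 µM, scaled per plate between control wells, above about 37%, limit read from the data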;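 also: 0% = DMSO with enzyme and substrate and 100% = substrate only without enzyme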
#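 System: STEP phosphatase, cell-free reaction; Buffer or medium: Bis-Tris pH 6.0 buffer with DTT, detergent; Incubation: 20 min at room temperature, dark; Measured by: fluorescence, 480/540 nm.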
# Rpn11 inh: Rpn11 (PSMD14) deubiquitinase inhibitors, primary screen, biochemical, fluorescence polarization, uHTS; 26S proteasome non-ATPase regulatory subunit 14 (Homo sapiens), O00487; human 26S proteasome, Ub4-pepOG fluorescence polarization; 20S core pre-blocked with epoxomicin; inhibition, % at 20 µM; actives 0.59% (n = 360,000); AID 588493, 2011;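 active = inhibition at 20 µM, scaled to each plate's controls, above about 33%, limit read from the data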
# Target sequence (O00487 whole entry, looked up): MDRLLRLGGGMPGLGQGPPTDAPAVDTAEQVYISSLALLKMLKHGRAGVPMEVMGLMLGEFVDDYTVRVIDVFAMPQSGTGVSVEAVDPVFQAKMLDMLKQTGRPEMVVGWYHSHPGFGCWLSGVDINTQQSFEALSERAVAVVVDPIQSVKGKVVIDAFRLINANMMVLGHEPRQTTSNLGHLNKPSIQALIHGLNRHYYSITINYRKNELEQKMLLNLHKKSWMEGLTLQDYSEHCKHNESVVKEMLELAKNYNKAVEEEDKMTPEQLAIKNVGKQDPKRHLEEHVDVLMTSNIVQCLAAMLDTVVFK
# Scp-1 conf: Scp-1 phosphatase inhibitors, retest, confirmation, biochemical, colorimetric, single concentration | shares compounds with Scp1 inh | recombinant SCP-1 catalytic domain, phosphate release, malachite green absorbance | inhibition, % at 20 µM | actives 61% (n = 2,500) | AID 540281, 2011;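 also: plate controls were DMSO with enzyme for no effect and buffer wells lacking enzyme for full effect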
# Scp-1 MG ctr: colorimetric readout interference by compounds, confirmation, artefact control for Scp-1 inhibitor project, biochemical, single concentration | 2,500 tested, under 10 active | apparent inhibition (interference), % at 20 µM | shares compounds with Scp1 inh | AID 540313, 2011 | Colorimetric interference counterscreen, malachite green absorbance 630 nm;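 also: compounds added after enzyme reaction finished so only phosphate colour detection is probed; plate controls were DMSO wells with completed Scp-1 reaction for no effect and substrate wells lacking enzyme for full effect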
# Scp-1 Tm shift: Scp-1 binding by thermal shift, confirmation, orthogonal assay for Scp-1 inhibitor project, biophysical, differential scanning fluorimetry; shares compounds with Scp1 inh; thermal shift relative to vanadate control, % at 40 µM; actives 25% (n = 1,500); Recombinant SCP1, Sypro Orange thermal shift Tm; AID 540329, 2011;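 active = substances whose mean melting-temperature shift, as a percentage of the reference inhibitor's shift, reaches about 5.3%, limit read from the data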;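 also: 0% = Tm of DMSO wells and 100% = Tm with sodium orthovanadate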
# DNMT1 inh conf: DNMT1 methyltransferase inhibitor retest, confirmation, biochemical, molecular beacon, fluorescence, single concentration. shares compounds with DNMT1 inh. DNMT1 molecular beacon HinP1I cleavage. inhibition, % at 10 µM. actives 8% (n = 2,300). AID 602385, 2012;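 active = average inhibition of at least 30% in the single-concentration confirmation test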
# DNMT1 interf: beacon fluorescence artifact counter-screen. shares compounds with DNMT1 inh. DNMT1 molecular beacon spectral interference counterscreen, fluorescence 485/520. activation (fluorescence interference), % at 10 µM. actives 1% (n = 2,300). AID 602387;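 active = activation of at least 30% at 10 µM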;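 also: DNMT1 catalytic domain with a HinP1I cleavage step and a FAM/dabcyl DNA beacon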
# * hit, by the source's call; . = no result shown. Rows were chosen to be rich in hits. Some 2.3% of all compounds tested hit in one or more screens of this group.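 The calls were made as follows, unless noted: active = inhibition of at least 30% at 20 µM; inactive = the rest.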
SMILES,DNMT1 inh,Scp1 inh,LMPTP block,SUMO1 PPI mod,STEP block,Rpn11 inh,Scp-1 conf,Scp-1 MG ctr,Scp-1 Tm shift,DNMT1 inh conf,DNMT1 interf
CC(=O)c1c(C)oc(C)c1CSCc1ccc(C(=O)O)o1,78*,65*,19,8,11,-20,56*,-15,-2,6,3
N#Cc1cccc(S(=O)(=O)NCCOc2ccccc2F)c1,2,-2,-1,1,0,-2,.,.,.,.,.
O=C(O)C1CC(=O)N(c2ccc3c(c2)OCCO3)C1 (stereo unspecified),63*,75*,2,6,18,4,55*,-11,-14,4,8
CCOC(=O)[C@]12CCCC=C1N(CCc1ccc(OC)c(OC)c1)C(=O)[C@H](CC(=O)N1CCCC1)C2,.,.,0,-5,.,.,.,.,.,.,.
CCOc1ccccc1NC(=O)CSc1nc(N)c(C#N)cc1C#N,1,-2,0,-3,2,14,.,.,.,.,.
O=C(CN1C(=O)S/C(=C\c2ccc(O)c([N+](=O)[O-])c2)C1=O)Nc1ccc(N2CCOCC2)cc1,0,62*,22,-12,12,-7,60*,-2,2,.,.
CCc1ccc2cc3c(cc2n1)C(=O)c1ccccc1-3,-5,.,3,-28,2,-7,.,.,.,.,.
C[C@@H]1CN([C@@H](C)CO)C(=O)c2cc(NS(C)(=O)=O)ccc2O[C@@H]1CN(C)Cc1ccc(C(F)(F)F)cc1,9,58*,0,-5,-5,-4,15,-2,.,.,.
CC(C)(C)OC(=O)C[C@@H]1C/C=C\C[C@H](CC(=O)N(CCO)Cc2ccccc2)C(=O)NCCOC1=O,3,-11,1,2,-2,3,.,.,.,.,.
CC(=O)Nc1nc(SCC(=O)NCc2ccc(F)cc2)[nH]c(=O)c1NC(=O)c1cccs1,2,-3,-2,3,-4,3,.,.,.,.,.
CN(C)C(CNc1ccc(S(C)(=O)=O)cc1[N+](=O)[O-])c1ccccc1 (stereo unspecified),2,2,-1,-39,1,8,.,.,.,.,.
Cc1onc(-c2ccccc2Cl)c1C(=O)NCc1ccco1,63*,83*,21,3,3,-18,-7,-11,.,4,1
O=C(NNC(=O)c1cc2cc3ccccc3nc2s1)c1cccc(C(F)(F)F)c1,51*,75*,28,0,29,-2,71*,-14,-16,1,4
